Source: ChEMBL document CHEMBL1833940, “Discovery of 3-(2,6-dichloro-3,5-dimethoxy-phenyl)-1-{6-[4-(4-ethyl-piperazin-1-yl)-phenylamino]-pyrimidin-4-yl}-1-methyl-urea (NVP-BGJ398), a potent and selective inhibitor of the fibroblast growth factor receptor family of receptor tyrosine kinase” (J Med Chem, 2011)
Calls of active or inactive are those of the source. No cut-off for these calls is given here.

Assays:
Rattus norvegicus [1] = experiment: Inhibition of FGFR autophosphorylation in RT112 tumor bearing nude rowett rat assessed as decrease in pMAPK concentration at 4.25 to 8.51 mg/kg, po administered as a single dose after 24 hrs by Western blot analysis; format: functional, organism-based
Outline: (§1)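 RT112 subcutaneous xenografts in female nude Rowett rats (n = 4). Single oral gavage of the monophosphate salt at 4.25 or 8.51 mg/kg (free base equivalents) in acetic acid–acetate buffer pH 4.6/PEG300 (1:1). Tumors were collected at time points up to 24 h, frozen, homogenized and lysed. Western blots probed pFRS2(Tyr196) and pMAPK, with total FRS2, total MAPK or β-tubulin as loading controls.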

[2] = Volume of distribution at steady state in RT112/luc1 cells implanted athymic nude mouse at 5 mg/kg, iv by LC/MS/MS; format: ADME, organism-based; design: dose 5 mg/kg, route intravenous; settings: in vivo, read-out: Vdss
Outline: (§2)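 Female athymic nude mice carrying subcutaneous RT112/luc1 tumors (ca. 300–400 mm3). Dosing was 5 mg/kg iv by tail vein in NMP/PEG200 (1:9) or 20 mg/kg by oral gavage as a suspension in PEG300/D5W (2:1). Groups (n = 4) were sacrificed from 0.083 to 24 h. Plasma and tumor were measured by LC-MS/MS (LOQ 5 ng/mL, 10 ng/g). Noncompartmental analysis used the linear trapezoidal AUC; F was calculated from dose-normalized AUC.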

Rattus norvegicus [3] = species: Rattus norvegicus; experiment: Hepatic blood flow in Wistar rat; format: ADME, organism-based, Liver
Tumour [4] = experiment: Drug uptake in tumor of nude rowett rat bearing human RT112 cells at 4.25 mg/kg, po administered as a single dose after 16 hrs by LC-MS/MS analysis; format: ADME, organism-based, Neoplasm, RT-112; design: dose 4.25 mg/kg, route oral; settings: in vivo
Outline: (§3)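 Nude Rowett rats bearing subcutaneous RT112 tumors (n = 4) received a single gavage of monophosphate salt at 4.25 or 8.51 mg/kg free base in acetate buffer pH 4.6/PEG300. Tumors were collected at intervals after dosing, frozen and homogenized in an equal volume of ice-cold PBS. Compound levels were measured by LC-MS/MS (LOQ 3 ng/mL).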

[5] = molecular target: Tyrosine-protein kinase JAK2 (Homo sapiens, UniProt O60674); experiment: Inhibition of recombinant JAK2
Sequence of Tyrosine-protein kinase JAK2 (O60674 whole entry): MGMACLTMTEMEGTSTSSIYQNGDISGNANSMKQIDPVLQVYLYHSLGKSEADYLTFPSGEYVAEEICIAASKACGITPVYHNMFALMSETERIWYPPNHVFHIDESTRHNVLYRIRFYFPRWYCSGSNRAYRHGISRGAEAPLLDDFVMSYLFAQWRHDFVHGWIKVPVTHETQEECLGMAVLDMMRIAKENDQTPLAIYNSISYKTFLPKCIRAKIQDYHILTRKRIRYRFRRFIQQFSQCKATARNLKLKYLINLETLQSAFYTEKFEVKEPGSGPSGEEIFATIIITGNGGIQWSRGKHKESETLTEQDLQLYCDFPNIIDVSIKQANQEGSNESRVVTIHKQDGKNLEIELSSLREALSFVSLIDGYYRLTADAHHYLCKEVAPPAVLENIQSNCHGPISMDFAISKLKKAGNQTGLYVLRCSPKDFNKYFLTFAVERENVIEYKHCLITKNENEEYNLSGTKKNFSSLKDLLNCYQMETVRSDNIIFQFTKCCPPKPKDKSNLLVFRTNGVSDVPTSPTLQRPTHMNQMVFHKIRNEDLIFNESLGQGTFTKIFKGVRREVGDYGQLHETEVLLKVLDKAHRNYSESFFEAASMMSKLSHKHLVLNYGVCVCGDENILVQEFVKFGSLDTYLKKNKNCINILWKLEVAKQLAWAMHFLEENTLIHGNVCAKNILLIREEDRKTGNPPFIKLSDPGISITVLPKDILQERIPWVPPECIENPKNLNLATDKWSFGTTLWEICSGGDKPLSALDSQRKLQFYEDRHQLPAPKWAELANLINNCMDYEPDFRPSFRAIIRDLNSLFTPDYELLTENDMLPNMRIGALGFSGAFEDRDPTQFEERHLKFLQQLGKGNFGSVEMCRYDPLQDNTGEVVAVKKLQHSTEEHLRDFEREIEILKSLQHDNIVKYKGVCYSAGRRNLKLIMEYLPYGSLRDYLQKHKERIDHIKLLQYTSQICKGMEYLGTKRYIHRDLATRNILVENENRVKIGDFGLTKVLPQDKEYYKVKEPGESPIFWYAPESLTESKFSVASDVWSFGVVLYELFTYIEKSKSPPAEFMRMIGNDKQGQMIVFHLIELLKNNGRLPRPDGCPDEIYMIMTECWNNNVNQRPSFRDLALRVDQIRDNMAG
Outline: (§4)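 Purified recombinant kinases were tested under optimized conditions with peptide substrates. ATP was set at each kinase's Km. Phosphorylation was read out by microfluidic mobility shift, and IC50 values were determined.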

VM-CUB-1 = experiment: Antiproliferative activity against human VMCUB1 cells after 72 hrs; format: functional, cell-based; settings: VM-CUB-1, 72 h
Outline: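 Bladder cancer lines from ATCC or DSMZ were seeded in 96-well plates (RT4, RT112 at 8500 cells/well; others at 5000 cells/well) in growth medium. Compound dilutions or DMSO were added 24 h later and incubated 72 h. Cells were fixed with glutaraldehyde, stained with 0.05% methylene blue and eluted with 3% HCl, then OD650 nm was read.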

[6] = molecular target: Vascular endothelial growth factor receptor 2 (Homo sapiens, UniProt P35968); experiment: Inhibition of recombinant VEGFR2
Outline: (§5)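 Purified recombinant kinases under optimized conditions, with peptide substrates and ATP at each kinase's Km. Phosphorylation was read out by microfluidic mobility shift, and IC50 values were obtained.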

Rattus norvegicus [7] = experiment: Toxicity in nude Rowett rat xenografted with human RT112 cells assessed as weight loss at 10 mg/kg, po qd administered for 20 days; format: organism-based, RT-112; design: dose 10 mg/kg, route oral; settings: in vivo, 480 h
Outline: (§6)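 Female nude Rowett rats carried subcutaneous RT112 tumors (1 × 10^6 cells in Matrigel), starting at about 100 mm3. The monophosphate salt was gavaged daily for 20 days at 5, 10 or 15 mg/kg (free base) in acetate buffer pH 4.6/PEG300 (1:1), n = 8. Body weight and morbidity were monitored; ANOVA with Dunnett's test.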

Aurora kinase A = Aurora kinase A (Homo sapiens, UniProt O14965); experiment: Inhibition of recombinant Aurora A; outline: as §5
Sequence of Aurora kinase A (O14965 whole entry, canonical isoform): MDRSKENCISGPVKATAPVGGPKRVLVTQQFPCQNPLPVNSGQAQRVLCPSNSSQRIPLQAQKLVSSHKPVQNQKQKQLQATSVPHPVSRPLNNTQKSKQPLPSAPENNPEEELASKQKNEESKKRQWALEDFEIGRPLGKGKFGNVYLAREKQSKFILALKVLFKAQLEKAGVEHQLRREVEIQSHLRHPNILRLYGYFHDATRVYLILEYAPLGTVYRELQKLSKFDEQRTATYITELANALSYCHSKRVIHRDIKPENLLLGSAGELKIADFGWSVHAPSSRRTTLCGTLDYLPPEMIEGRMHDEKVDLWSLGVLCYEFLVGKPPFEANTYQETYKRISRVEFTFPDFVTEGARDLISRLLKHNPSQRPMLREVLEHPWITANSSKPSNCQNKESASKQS

[8] = molecular target: Phosphatidylinositol 4,5-bisphosphate 3-kinase catalytic subunit beta isoform (Homo sapiens, UniProt P42338); experiment: Inhibition of recombinant PI3Kbeta by luminescent kinase assay
Sequence of Phosphatidylinositol 4,5-bisphosphate 3-kinase catalytic subunit beta isoform (P42338 whole entry, canonical isoform): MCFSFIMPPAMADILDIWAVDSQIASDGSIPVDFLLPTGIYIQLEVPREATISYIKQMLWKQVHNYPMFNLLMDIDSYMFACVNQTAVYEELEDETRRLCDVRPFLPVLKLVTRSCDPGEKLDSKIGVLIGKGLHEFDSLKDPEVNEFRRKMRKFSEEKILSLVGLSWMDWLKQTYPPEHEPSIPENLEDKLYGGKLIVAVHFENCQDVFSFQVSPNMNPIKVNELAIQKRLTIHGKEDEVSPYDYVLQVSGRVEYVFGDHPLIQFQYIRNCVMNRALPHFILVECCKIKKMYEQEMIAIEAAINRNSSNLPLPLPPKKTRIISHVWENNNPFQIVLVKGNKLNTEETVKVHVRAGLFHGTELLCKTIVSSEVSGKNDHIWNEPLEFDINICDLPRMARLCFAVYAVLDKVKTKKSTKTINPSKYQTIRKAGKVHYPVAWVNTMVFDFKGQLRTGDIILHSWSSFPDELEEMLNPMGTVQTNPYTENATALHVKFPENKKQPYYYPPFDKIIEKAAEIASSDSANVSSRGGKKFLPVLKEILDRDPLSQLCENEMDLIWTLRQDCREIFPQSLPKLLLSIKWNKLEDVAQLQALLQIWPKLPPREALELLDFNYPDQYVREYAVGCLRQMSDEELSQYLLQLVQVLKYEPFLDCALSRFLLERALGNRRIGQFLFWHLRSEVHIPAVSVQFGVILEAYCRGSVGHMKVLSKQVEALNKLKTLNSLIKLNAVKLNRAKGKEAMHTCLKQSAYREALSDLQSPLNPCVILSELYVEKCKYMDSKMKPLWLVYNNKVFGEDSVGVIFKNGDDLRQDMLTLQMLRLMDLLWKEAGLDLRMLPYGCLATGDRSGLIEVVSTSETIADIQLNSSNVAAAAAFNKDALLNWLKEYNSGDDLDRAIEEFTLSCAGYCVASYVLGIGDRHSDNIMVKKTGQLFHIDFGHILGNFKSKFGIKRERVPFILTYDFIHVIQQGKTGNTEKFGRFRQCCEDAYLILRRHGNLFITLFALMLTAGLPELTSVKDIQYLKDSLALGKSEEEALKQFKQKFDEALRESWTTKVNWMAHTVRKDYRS

[9] = molecular target: Mitogen-activated protein kinase 1 (Homo sapiens, UniProt P28482); experiment: Inhibition of recombinant ERK2
Outline: (§7)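 Purified recombinant kinases under optimized conditions with peptide substrates. ATP was set at each kinase's Km. Phosphorylation was read by microfluidic mobility-shift separation of substrate and product; IC50 determined.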

Rattus norvegicus [10] = experiment: Toxicity in nude Rowett rat xenografted with human RT112 cells assessed as weight loss at 15 mg/kg, po qd administered for 20 days; format: organism-based, RT-112; design: dose 15 mg/kg, route oral; settings: in vivo, 480 h; outline: as §6
[11] = Plasma clearance in RT112/luc1 cells implanted athymic nude mouse at 5 mg/kg, iv by LC/MS/MS analysis; format: ADME, organism-based; design: dose 5 mg/kg, route intravenous; outline: as §2
Tumour [12] = experiment: Drug uptake in tumor of nude rowett rat bearing human RT112 cells at 4.25 mg/kg, po administered as a single dose after 7 hrs by LC-MS/MS analysis; format: ADME, organism-based, Neoplasm, RT-112; design: dose 4.25 mg/kg, route oral; settings: in vivo; outline: as §3
Cytochrome P450 2C9 = Cytochrome P450 2C9 (Homo sapiens, UniProt P11712); experiment: Inhibition of CYP2C9 using MFC as substrate; format: ADME
Sequence of Cytochrome P450 2C9 (P11712 whole entry, canonical isoform): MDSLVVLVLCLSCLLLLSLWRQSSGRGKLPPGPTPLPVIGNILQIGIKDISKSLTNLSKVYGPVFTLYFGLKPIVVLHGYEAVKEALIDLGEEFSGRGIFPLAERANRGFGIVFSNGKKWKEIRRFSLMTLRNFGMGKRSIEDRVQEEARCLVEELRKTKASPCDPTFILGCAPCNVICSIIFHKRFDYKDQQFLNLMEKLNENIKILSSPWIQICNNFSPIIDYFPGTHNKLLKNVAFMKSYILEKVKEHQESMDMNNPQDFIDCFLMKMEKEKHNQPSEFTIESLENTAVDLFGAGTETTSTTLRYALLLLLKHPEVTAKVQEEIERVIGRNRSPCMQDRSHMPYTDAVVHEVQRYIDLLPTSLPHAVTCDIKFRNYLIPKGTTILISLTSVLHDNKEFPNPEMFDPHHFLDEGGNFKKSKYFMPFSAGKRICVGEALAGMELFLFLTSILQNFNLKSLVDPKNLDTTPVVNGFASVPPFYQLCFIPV
Outline: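 Human CYP450 inhibition was measured with isoform-specific fluorogenic probe substrates: CEC for 1A2 and 2C19, MFC for 2C9, AMMC for 2D6. Incubation was at 37 °C with an NADPH-regenerating system in 384-well format. Metabolite was quantified by fluorescence, and IC50 was obtained by curve fitting.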

[13] = molecular target: Serine/threonine-protein kinase N2 (Homo sapiens, UniProt Q16513); experiment: Inhibition of recombinant PKN2; outline: as §7
Sequence of Serine/threonine-protein kinase N2 (Q16513 whole entry): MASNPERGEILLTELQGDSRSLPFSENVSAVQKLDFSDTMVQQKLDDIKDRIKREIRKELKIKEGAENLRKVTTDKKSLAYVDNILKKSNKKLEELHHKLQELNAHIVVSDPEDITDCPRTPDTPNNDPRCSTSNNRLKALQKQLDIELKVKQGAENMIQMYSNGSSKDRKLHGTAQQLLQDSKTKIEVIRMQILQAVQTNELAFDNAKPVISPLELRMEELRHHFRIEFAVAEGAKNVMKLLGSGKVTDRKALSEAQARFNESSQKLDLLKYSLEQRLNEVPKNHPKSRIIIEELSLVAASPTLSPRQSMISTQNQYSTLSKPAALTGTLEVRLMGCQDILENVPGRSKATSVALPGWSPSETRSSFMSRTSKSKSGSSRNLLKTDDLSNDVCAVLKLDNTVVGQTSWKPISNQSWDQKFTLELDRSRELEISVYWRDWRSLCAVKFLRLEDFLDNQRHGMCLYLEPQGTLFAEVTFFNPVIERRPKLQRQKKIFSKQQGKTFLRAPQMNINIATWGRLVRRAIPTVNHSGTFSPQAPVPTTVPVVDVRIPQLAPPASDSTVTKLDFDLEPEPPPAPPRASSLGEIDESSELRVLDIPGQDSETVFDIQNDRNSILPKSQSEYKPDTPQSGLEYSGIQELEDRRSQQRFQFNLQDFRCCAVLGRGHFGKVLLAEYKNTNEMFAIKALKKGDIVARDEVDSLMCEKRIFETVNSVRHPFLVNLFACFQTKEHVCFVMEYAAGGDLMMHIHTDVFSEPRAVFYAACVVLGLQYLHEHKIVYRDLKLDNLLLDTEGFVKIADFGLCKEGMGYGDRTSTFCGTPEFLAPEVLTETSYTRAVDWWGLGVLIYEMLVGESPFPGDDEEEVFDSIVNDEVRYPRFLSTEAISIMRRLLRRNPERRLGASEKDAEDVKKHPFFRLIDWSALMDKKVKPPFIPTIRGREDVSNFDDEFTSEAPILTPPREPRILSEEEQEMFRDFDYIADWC

[14] = Cmax in Wistar rat at 5 mg/kg, iv after 5 mins by LC-MS/MS analysis; format: ADME, organism-based; design: dose 5 mg/kg, route intravenous; settings: in vivo
Outline: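 Female Wistar rats received either an iv femoral-vein dose of 5 mg/kg in NMP/PEG200 (1:9) or an oral dose of monophosphate salt at 10 mg/kg (free base) in acetate buffer pH 4.6/PEG300. Plasma was sampled by sublingual bleeding at 0.083–24 h (n = 4 staggered, or n = 3–4 serial). Plasma levels were measured by LC-MS/MS (LOQ 10 ng/mL).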

Rattus norvegicus [15] = experiment: Inhibition of FGFR autophosphorylation in RT112 tumour bearing nude Rowett rat assessed as decrease in pMAPK concentration at 4.25 mg/kg, po administered as a single dose by Western blot analysis; format: functional, organism-based; design: dose 4.25 mg/kg; outline: as §1
[16] = Inhibition of recombinant PKA
Outline: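 Purified recombinant kinases with peptide substrates and ATP at each kinase's Km. Read-out was microfluidic mobility shift.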

Plasma = experiment: Dose normalized AUC in plasma of RT112/luc1 cells implanted athymic nude mouse at 5 mg/kg, iv by LC/MS/MS analysis; format: ADME, organism-based; design: dose 5 mg/kg, route intravenous; settings: in vivo
Outline: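 Female athymic nude mice carried subcutaneous RT112/luc1 tumors (5×10^6 cells, 50% Matrigel; about 300–400 mm3). Dosing was either 5 mg/kg iv by tail vein in NMP/PEG200 (1:9) or 20 mg/kg oral suspension in PEG300/D5W (2:1). Groups of mice (n = 4) were sacrificed at 0.083–24 h. Plasma and tumor levels were measured by LC-MS/MS (LOQ 5 ng/mL, 10 ng/g).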

Ephrin type-B receptor 4 = Ephrin type-B receptor 4 (Homo sapiens, UniProt P54760); experiment: Inhibition of recombinant EPHB4; outline: as §5
Sequence of Ephrin type-B receptor 4 (P54760 whole entry): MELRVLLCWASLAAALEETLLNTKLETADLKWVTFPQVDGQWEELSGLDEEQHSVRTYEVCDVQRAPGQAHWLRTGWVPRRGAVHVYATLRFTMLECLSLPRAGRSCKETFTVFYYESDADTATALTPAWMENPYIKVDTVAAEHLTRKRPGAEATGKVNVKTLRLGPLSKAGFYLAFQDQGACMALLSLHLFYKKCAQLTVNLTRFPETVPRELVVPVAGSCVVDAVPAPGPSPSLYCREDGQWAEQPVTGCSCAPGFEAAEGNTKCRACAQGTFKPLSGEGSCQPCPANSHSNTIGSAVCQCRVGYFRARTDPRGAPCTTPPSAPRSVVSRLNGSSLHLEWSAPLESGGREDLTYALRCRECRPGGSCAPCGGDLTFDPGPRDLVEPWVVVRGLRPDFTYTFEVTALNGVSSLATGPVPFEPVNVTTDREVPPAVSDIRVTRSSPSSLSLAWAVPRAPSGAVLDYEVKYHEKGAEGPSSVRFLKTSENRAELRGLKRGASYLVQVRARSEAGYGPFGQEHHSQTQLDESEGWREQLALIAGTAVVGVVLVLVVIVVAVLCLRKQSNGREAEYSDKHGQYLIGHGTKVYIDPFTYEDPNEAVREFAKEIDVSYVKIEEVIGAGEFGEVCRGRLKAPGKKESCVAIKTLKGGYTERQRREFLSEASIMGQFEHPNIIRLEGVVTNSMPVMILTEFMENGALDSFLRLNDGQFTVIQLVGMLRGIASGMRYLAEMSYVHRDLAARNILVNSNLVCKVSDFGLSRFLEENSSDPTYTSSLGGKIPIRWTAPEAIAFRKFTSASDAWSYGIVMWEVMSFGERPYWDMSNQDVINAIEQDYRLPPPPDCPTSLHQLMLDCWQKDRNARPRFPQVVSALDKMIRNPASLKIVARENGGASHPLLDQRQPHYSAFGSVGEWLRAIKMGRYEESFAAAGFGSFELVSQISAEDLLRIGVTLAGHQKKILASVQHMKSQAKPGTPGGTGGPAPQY

[17] = molecular target: Non-receptor tyrosine-protein kinase TYK2 (Homo sapiens, UniProt P29597); experiment: Inhibition of recombinant TYK2; outline: as §4

What does the source list for `CCN1CCN(c2ccc(Nc3cc(N(C)C(=O)Nc4c(Cl)c(OC)cc(OC)c4Cl)ncn3)cc2)CC1.O=P(O)(O)O` [INFIGRATINIB PHOSPHATE]?
inhibition (Rattus norvegicus [1]): inactive; Vd [2]: 26 L/kg; QH (Rattus norvegicus [3]): 55 mL/min/kg; Drug uptake (Tumour [4]): 0.3 nmol/g; IC50 [5]: > 10 µM; IC50 (VM-CUB-1): > 3 µM; IC50 [6]: 0.18 µM; Activity (Rattus norvegicus [7]): 4%; IC50 (Aurora kinase A): > 10 µM; IC50 [8]: > 9 µM; IC50 [9]: > 10 µM; Activity (Rattus norvegicus [10]): 9%; clearance [11]: 55 mL/min/kg; Drug uptake (Tumour [12]): 0.65 nmol/g; IC50 (Cytochrome P450 2C9): > 10 µM; IC50 [13]: > 10 µM; Cmax [14]: 970 nM; inhibition (Rattus norvegicus [15]): Active; IC50 [16]: > 10 µM; AUC/dose (Plasma): 0.6 µM·h; IC50 (Ephrin type-B receptor 4): > 10 µM; IC50 [17]: > 10 µM
